# Screening data as filed in PubChem.
# Hits are enriched below; roughly 5.9% of the tested compounds scored in any of these assays.
# GASC1 inh: KDM4C (human) demethylase inhibition. Q9H3R0. GST-KDM4C 2-372, H3K9me3 peptide, LANCE TR-FRET. inhibition, % at 12.5 µM. actives 0.15% (n = 96,000). AID 720574;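 active = mean replicate inhibition above about 25%, with at least 55% of replicates also reaching it, limit read from the data, passing the limit was not always enough; inconclusive = only one of those two conditions met; inactive = neither condition met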
# Target sequence (Q9H3R0 2-372 limits assumed): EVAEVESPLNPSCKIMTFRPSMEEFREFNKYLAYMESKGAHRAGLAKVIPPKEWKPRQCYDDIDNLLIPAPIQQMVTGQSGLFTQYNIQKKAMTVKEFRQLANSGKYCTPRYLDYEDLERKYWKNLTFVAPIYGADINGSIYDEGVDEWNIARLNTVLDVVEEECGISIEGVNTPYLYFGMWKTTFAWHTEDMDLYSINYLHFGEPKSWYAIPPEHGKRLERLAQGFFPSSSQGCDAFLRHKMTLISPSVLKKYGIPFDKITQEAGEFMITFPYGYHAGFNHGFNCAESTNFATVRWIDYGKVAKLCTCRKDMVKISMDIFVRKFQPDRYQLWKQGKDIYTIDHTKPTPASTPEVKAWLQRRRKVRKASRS
#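 System: N-terminal GST-fused human GASC-1 (KDM4C) fragment, residues 2-372; amount: enzyme final amount 10 nM; incubation: reaction 30 min RT, detection step 1 h RT; medium: HEPES buffer, pH 7.5, plus ascorbate; technique: LANCE TR-FRET, Eu antibody, ULight-streptavidin, EDTA, ex 340 nm, em 618/671 nm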
# Pf Dd2 inh: inhibitors of Plasmodium falciparum Dd2 growth; actives 2.3% (n = 94,000); AID 1159554; P. falciparum Dd2 growth, SYBR Green, 72 h; hits give low values; activity change, % at 10 µM; in the data active = activity change below about -80%; inconclusive = no clear call, values can overlap the other calls
# IDH1 mut inh: inhibitors of human IDH1 R132H; actives 0.18% (n = 70,000); IDH1 R132H reductase, diaphorase/resazurin fluorescence, 60 min; inhibition, % at 10 µM; AID 624101; in the data active = inhibition above about 34%; inconclusive = no clear call, values can overlap the other calls; inactive = below about 11%
# T cruzi growth-1: inhibitors of T. cruzi proliferation; T. cruzi beta-gal in NIH3T3, GalScreen luminescence, 90 h; inhibition, % at 8.34 µM; actives 5.9% (n = 77,000);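 active = mean inhibition above about 93%, with at least 55% of replicates each passing it, limit read from the data, passing the limit was not always enough; inconclusive = only one of those two conditions holds; inactive = neither condition holds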
# T cruzi growth-2: blocks T. cruzi growth in NIH3T3 host cells | shares compounds with T cruzi growth-1 | T. cruzi beta-gal in NIH3T3, GalScreen luminescence, 90 h | inhibition, % at 8.35 µM | actives 72% (n = 5,600) | AID 651739;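 active = mean replicate inhibition above about 95% and at least 55% of replicates individually reaching it, limit read from the data; inconclusive = only one of the two criteria is met; inactive = neither criterion is met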
# T cruzi growth-3: inhibitors of T. cruzi proliferation. shares compounds with T cruzi growth-1. T. cruzi beta-gal in NIH3T3, GalScreen luminescence, 90 h. inhibition, % at 2.09 µM. actives 21% (n = 5,600). AID 651740;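 active = mean inhibition above about 95%, with at least 55% of replicates also reaching it, limit read from the data; inconclusive = meets just one of the two conditions; inactive = meets neither condition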
# NIH3T3 tox: cytotoxicity in mouse NIH/3T3 fibroblasts; NIH/3T3 viability, CellTiter-Glo ATP luminescence, 90 h; shares compounds with T cruzi growth-1; actives 14% (n = 5,600); cytotoxicity (signal decrease), % at 8.35 µM;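 active = mean signal decrease across replicates above about 35% based on untreated-well scatter, with enough replicates individually passing, limit read from the data; inconclusive = no rule stated though some were filed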
# 3T3 cytotox 2: kills mouse NIH/3T3 fibroblasts. shares compounds with T cruzi growth-1. NIH/3T3 viability, CellTiter-Glo ATP luminescence, 90 h. inhibition, % at 24.9 µM. actives 56% (n = 5,600). AID 651744;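 active = mean loss of cell viability signal at or above a set limit, and enough replicates individually reaching it; inconclusive = meets only the mean limit or only the replicate share; inactive = meets neither condition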
# A number is an active result; n = inactive; u = inconclusive; x = no result shown; ! = repeats disagree.
SMILES,GASC1 inh,Pf Dd2 inh,IDH1 mut inh,T cruzi growth-1,T cruzi growth-2,T cruzi growth-3,NIH3T3 tox,3T3 cytotox 2
COCC(=O)N(C)C[C@@H]1Oc2cc(-c3ccc(OC)cc3)ccc2S(=O)(=O)N([C@@H](C)CO)C[C@H]1C,n,n,n,n,x,x,x,x
COc1cccc(-c2ccc([C@H]3[C@H](CO)N4CCCCN(C(=O)c5ccc6c(c5)OCO6)C[C@@H]34)cc2)c1,n,n,x,109,101,n,40,72
CO[C@H]1CN(C)C(=O)c2cc(NC(=O)C3CC3)ccc2OC[C@@H](C)N(CCC(F)(F)F)C[C@@H]1C,n,n,n,n,x,x,x,x
COc1ccc(C#Cc2ccc3c(c2)[C@@H]2[C@@H](CCN2C(=O)C2CCCC2)[C@@H](CO)N3)cc1,n,u,x,x,x,x,x,x
C[C@H](CO)N1C[C@H](C)[C@@H](CN(C)Cc2ccccc2F)Oc2cc(C3=CCCC3)ccc2S1(=O)=O,n,n,n,u,97,n,n,105
COc1ccc(C#Cc2ccc([C@H]3[C@@H](CO)N4CCCCN(C(=O)Nc5ccccc5F)C[C@H]34)cc2)cc1,n,n,x,n,x,x,x,x
COc1ccc2c3c(n(C)c2c1)[C@@H](CO)NCC31CN(C(=O)c2ccc(F)cc2)C1,x,n,x,x,x,x,x,x
CCC(=O)N1CCCCN2[C@H](C1)[C@@H](c1ccc(-c3cccnc3)cc1)[C@@H]2CO,n,n,x,n,x,x,x,x
O=S(=O)(Cc1ccccc1)N1CCCCN2[C@H](C1)[C@H](c1ccc(-c3ccncc3)cc1)[C@@H]2CO,n,n,x,n,x,x,x,x
C[C@@H]1CN([C@@H](C)CO)C(=O)Cc2cc(NC(=O)CCN3CCOCC3)ccc2O[C@H]1CN(C)S(=O)(=O)c1ccc(F)cc1,n,n,n,n,x,x,x,x
Cc1cc(C(=O)Nc2cccc3c2O[C@@H](CN(C)Cc2ccc(Cl)c(Cl)c2)[C@H](C)CN([C@@H](C)CO)C3=O)n(C)n1,n,n,n,n,x,x,x,x
COc1ccc(-c2ccc([C@H]3[C@H](C#N)N(C(=O)NC4CCCCC4)[C@H]3CO)cc2)cc1,n,n,x,101,102,n,n,75
C[C@H]1CN([C@@H](C)CO)C(=O)c2cc(/C=C/c3ccccc3)cnc2O[C@@H]1CN(C)C(=O)C1CCCCC1,n,-88,x,99,101,n,n,u
COc1ccc(S(=O)(=O)Nc2ccc3c(c2)C(=O)N([C@@H](C)CO)C[C@H](C)[C@H](CN(C)S(C)(=O)=O)OCCCC[C@@H](C)O3)cc1,n,n,x,n,x,x,x,x
CN(C)CC(=O)Nc1ccc2c(c1)[C@@H]1C[C@@H](CC(=O)NCc3ccc(Cl)cc3)O[C@@H](CO)[C@@H]1O2,n,n,n,n,x,x,x,x
COc1ccc(CNC(=O)c2cc3c(c(-c4cccc(-c5cccc(C#N)c5)c4)n2)[C@@H](CCO)N([S@](=O)C(C)(C)C)C3)cc1,n,n,n,u,107,100,n,45
O=C(CN1CCOCC1)N1CCCCN2[C@H](CO)[C@@H](c3ccc(C#Cc4ccccc4F)cc3)[C@@H]2C1,n,n,x,n,x,x,x,x
C[C@@H]1CN([C@H](C)CO)S(=O)(=O)c2ccc(-c3ccncc3)cc2O[C@@H]1CN(C)C(=O)c1ccc2c(c1)OCO2,n,n,n,n,x,x,x,x
C[C@H]1CCCCO[C@H](CN(C)Cc2ccc(C(F)(F)F)cc2)[C@@H](C)CN([C@@H](C)CO)C(=O)c2cc(NS(=O)(=O)c3ccccc3)ccc2O1,n,n,x,u,n,97,n,104
O=C(CN1CCOCC1)N1CCCCN2[C@@H](CO)[C@H](c3ccc(C#Cc4ccccc4F)cc3)[C@@H]2C1,n,n,x,107.4,111.9,n,41.9,102.4
Cn1cnc(S(=O)(=O)N2CCCCN3[C@@H](CO)[C@H](c4ccc(-c5ccccc5)cc4)[C@@H]3C2)c1,n,n,x,100,n,n,n,33
C[C@H](CO)N1C[C@H](C)[C@@H](CN(C)C(=O)Nc2ccc(F)cc2)Oc2cc(/C=C/c3ccccc3)ccc2S1(=O)=O,n,n,n,124.2,108.9,97.9,n,u
CC(C)CC#Cc1cnc2c(c1)C(=O)N([C@@H](C)CO)C[C@@H](C)[C@@H](CN(C)Cc1cccc(F)c1)O2,n,n,n,99,106,n,n,45
COc1ccc(S(=O)(=O)N(C)C[C@@H]2OCCCC[C@H](C)Oc3ccc(NS(=O)(=O)c4cccs4)cc3C(=O)N([C@H](C)CO)C[C@@H]2C)cc1,n,n,n,n,x,x,x,x
C/C=C/c1ccc([C@H]2[C@@H](CO)N(c3nc(CC)cs3)[C@H]2C#N)cc1,n,n,x,101,n,n,n,26
SMILES,GASC1 inh,Pf Dd2 inh,IDH1 mut inh,T cruzi growth-1,T cruzi growth-2,T cruzi growth-3,NIH3T3 tox,3T3 cytotox 2
CC(C)NC(=O)Nc1ccc2c(c1)C(=O)N([C@@H](C)CO)C[C@@H](C)[C@@H](CN(C)C(=O)NC1CCCCC1)OCCCC[C@H](C)O2,n,n,n,n,x,x,x,x
CCc1csc(N2[C@H](C#N)[C@@H](c3ccc(-c4ccc(F)cc4)cc3)[C@H]2CO)n1,n,n,x,106,106,99,n,u
O=C(Nc1cccc(F)c1)N1CCCCN2[C@H](CO)[C@H](c3ccc(-c4ccncc4)cc3)[C@@H]2C1,n,n,x,108,100,n,n,n
COc1cccc(NC(=O)C[C@H]2CC[C@H]3[C@@H](COc4ccc(NC(C)=O)cc4C(=O)N3C)O2)c1,n,n,x,n,x,x,x,x
O=C(C1CCC1)N1[C@@H](CO)[C@@H](c2ccccc2)C12CN(CCC(F)(F)F)C2,n,n,x,x,x,x,x,x
C[C@H](CO)N1C[C@H](C)[C@@H](CN(C)C)Oc2ccc(NC(=O)CCCCCC(=O)Nc3ccccc3N)cc2CC1=O,n,n,n,x,x,x,x,x
C[C@H]1CN([C@@H](C)CO)C(=O)c2cc(NS(=O)(=O)c3cccs3)ccc2O[C@H]1CN(C)Cc1ccc(C(=O)Nc2ccccc2N)cc1,n,n,x,x,x,x,x,x
COc1ccc(S(=O)(=O)Nc2ccc3c(c2)C(=O)N([C@@H](C)CO)C[C@@H](C)[C@@H](CN(C)S(=O)(=O)c2ccc(F)cc2)OCCCC[C@@H](C)O3)cc1,n,n,n,n,x,x,x,x
O=S(=O)(N[C@H]1CC[C@@H](CCn2cc(-c3cccnc3)nn2)O[C@@H]1CO)c1ccc(Cl)cc1,n,n,n,n,x,x,x,x
O=C(C[C@@H]1C[C@H]2c3cc(NS(=O)(=O)c4ccc(F)cc4)ccc3O[C@H]2[C@@H](CO)O1)NCc1ccccn1,n,n,n,x,x,x,x,x
